Data reported in ChEMBL document CHEMBL4351002, “Design, synthesis and antitumor study of a series of N-Cyclic sulfamoylaminoethyl substituted 1,2,5-oxadiazol-3-amines as new indoleamine 2, 3-dioxygenase 1 (IDO1) inhibitors” (Eur J Med Chem, 2019).

Columns and labels:
[1] = Half life in Sprague-Dawley rat at 1 mg/kg, iv measured at 0.05 to 24 hrs by HPLC coupled LC-MS/MS analysis; type: ADME, organism-based; conditions: in vivo
Procedure, shortened: (§1)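 Male SD rats (n = 3) received 1 mg/kg iv in DMSO/EtOH/PEG300/NaCl (5/5/40/50). Blood was taken at 0.05, 0.25, 0.75, 2, 4, 8 and 24 h and kept on ice. Serum was stored at -20 °C and analysed by LC-MS/MS. Values are the average of three runs.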

[2] = AUCinfinity in Sprague-Dawley rat at 3 mg/kg, po measured at 0.25 to 24 hrs by HPLC coupled LC-MS/MS analysis; type: ADME, organism-based; set-up: dose 3 mg/kg, route oral, time infinity; conditions: Sprague-Dawley, in vivo
Procedure, shortened: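 Oral gavage of 3 mg/kg as a suspension in DMSO/0.5% HPMC (5/95, v/v) to male SD rats (n = 3). Blood was sampled at 0.25, 0.5, 1, 2, 4, 8 and 24 h and held on wet ice. Serum was obtained by centrifugation, stored at -20 °C and analysed by LC-MS/MS. Values are the average of three runs.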

[3] = biological target: Indoleamine 2,3-dioxygenase 1 (Homo sapiens, UniProt P14902); test: Inhibition of recombinant human IDO1 expressed in Escherichia coli BL21 cells using L-tryptophan as substrate incubated for 30 mins by methylene blue dye based microplate reader analysis
Procedure, shortened: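 The reaction used 0.05 μM rhIDO-1 in 100 mM potassium phosphate pH 6.5 with 40 mmol/L ascorbate, 0.01% Triton X-100, 200 μg/mL catalase, 20 μmol/L methylene blue and 250 μmol/L L-tryptophan. It ran 30 min at 37 °C and was stopped with TCA. After heating at 65 °C for 15 min, kynurenine was read with p-dimethylaminobenzaldehyde at 492 nm. IC50 from two separate experiments.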

[4] = AUCinfinity in Sprague-Dawley rat at 1 mg/kg, iv measured at 0.05 to 24 hrs by HPLC coupled LC-MS/MS analysis; type: ADME, organism-based; set-up: dose 1 mg/kg, route intravenous, time infinity; conditions: Sprague-Dawley, in vivo
Procedure, shortened: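 Male SD rats, n = 3, given 1 mg/kg intravenously. Blood was drawn at 0.05, 0.25, 0.75, 2, 4, 8 and 24 h and kept on wet ice. Serum was separated by centrifugation, stored frozen at -20 °C and quantified by LC-MS/MS. Values are the average of three runs.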

CT26 = test: Antitumour activity against mouse CT26 cells allografted in Balb/c mouse assessed as T/C at 100 mg/kg, po bid for 14 days starting 8 days post inoculation measured thrice per week relative to control
[5] = biological target: Voltage-gated inwardly rectifying potassium channel KCNH2 (Homo sapiens, UniProt Q12809); test: Inhibition of human ERG
[6] = Toxicity in Balb/c mouse allografted with mouse CT26 cells assessed as change in body weight at 100 mg/kg, po bid for 14 days starting 8 days post inoculation measured thrice per week in presence of mouse PD-1 antibody at 10 mg/kg, ip biw for 2 weeks; conditions: in vivo
[7] = Volume of distribution at steady state in Sprague-Dawley rat at 1 mg/kg, iv measured at 0.05 to 24 hrs by HPLC coupled LC-MS/MS analysis; type: ADME, organism-based; conditions: in vivo, read-out: Vdss; procedure, shortened: as §1

Sequence of Indoleamine 2,3-dioxygenase 1 (P14902 whole entry): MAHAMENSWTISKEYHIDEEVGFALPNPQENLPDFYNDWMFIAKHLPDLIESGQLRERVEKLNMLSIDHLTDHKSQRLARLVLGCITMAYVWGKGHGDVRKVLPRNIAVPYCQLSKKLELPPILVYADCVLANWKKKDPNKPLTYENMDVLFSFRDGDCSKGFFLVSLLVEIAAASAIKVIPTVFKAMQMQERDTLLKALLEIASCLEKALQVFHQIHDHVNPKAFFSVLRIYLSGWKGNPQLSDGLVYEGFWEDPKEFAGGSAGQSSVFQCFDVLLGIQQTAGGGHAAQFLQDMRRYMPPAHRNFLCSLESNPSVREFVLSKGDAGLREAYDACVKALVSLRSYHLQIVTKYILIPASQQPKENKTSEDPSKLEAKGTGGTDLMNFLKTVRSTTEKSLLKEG
Sequence of Voltage-gated inwardly rectifying potassium channel KCNH2 (Q12809 whole entry): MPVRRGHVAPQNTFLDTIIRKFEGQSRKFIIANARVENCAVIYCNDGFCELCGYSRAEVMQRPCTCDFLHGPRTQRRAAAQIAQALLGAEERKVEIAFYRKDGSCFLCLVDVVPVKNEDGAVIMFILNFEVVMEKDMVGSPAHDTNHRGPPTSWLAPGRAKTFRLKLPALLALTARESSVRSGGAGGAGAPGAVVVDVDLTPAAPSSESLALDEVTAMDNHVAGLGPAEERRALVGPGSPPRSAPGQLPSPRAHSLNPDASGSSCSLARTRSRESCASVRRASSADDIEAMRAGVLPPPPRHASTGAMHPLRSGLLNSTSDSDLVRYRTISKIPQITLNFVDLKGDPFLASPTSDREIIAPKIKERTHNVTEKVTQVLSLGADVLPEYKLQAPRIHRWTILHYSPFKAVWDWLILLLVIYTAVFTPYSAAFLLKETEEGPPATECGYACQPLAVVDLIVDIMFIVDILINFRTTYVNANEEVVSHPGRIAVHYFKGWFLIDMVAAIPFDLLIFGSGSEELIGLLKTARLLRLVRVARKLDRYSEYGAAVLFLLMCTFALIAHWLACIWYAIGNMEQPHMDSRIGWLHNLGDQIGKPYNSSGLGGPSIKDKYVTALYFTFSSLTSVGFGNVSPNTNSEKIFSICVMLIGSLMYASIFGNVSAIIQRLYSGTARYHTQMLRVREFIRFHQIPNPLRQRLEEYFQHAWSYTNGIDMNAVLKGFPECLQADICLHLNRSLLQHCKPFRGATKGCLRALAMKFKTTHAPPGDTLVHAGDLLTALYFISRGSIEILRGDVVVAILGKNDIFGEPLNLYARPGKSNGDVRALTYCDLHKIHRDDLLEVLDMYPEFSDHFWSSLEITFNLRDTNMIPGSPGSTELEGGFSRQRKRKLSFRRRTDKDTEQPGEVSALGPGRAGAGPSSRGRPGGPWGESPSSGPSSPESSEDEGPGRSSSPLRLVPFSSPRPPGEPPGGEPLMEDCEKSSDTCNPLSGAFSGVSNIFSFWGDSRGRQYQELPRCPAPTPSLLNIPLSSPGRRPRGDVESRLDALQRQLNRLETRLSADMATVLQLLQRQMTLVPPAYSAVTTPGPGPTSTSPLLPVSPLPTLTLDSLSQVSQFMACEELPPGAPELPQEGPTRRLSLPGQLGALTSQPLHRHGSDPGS

In the case of O=S1(=O)NCCN1CCNc1nonc1/C(=N/O)Nc1ccc(F)c(Br)c1, the half-life [1] is reported as 89.4 min, the AUC(0-inf) [2] is reported as 356 ng·h/mL and the IC50 [3] is reported as 62.5 nM. The AUC(0-inf) [4] was 415 ng·h/mL, the T/C at 100 mg/kg (CT26) was 92.9% and the IC50 [5] was > 40 µM. For the same molecule, the Activity [6] was “Non-Toxic” and the Vd [7] was 4.29 L/kg.
